In publication PMC6400527 (The Journal of General Physiology, 2019):
Read-outs that look alike come from different tables or passages of the source.

What was measured:
[1] = biological target: [Ala^1]gA, 15-amino-acid analogue of gramicidin A; test: single-channel electrophysiology
[2] = biological target: [Ala^1]gA, 15-amino-acid analogue of gramicidin A; test: single-channel electrophysiology; remark: listed apart in the source
[3] = biological target: [Ala^1]gA, 15-amino-acid analogue of gramicidin A; test: single-channel electrophysiology; remark: listed apart in the source
[4] = biological target: [Ala^1]gA, 15-amino-acid analogue of gramicidin A; test: single-channel electrophysiology; remark: listed apart in the source
[5] = biological target: [Ala^1]gA, 15-amino-acid analogue of gramicidin A; test: single-channel electrophysiology; remark: listed apart in the source
[6] = biological target: [Ala^1]gA, 15-amino-acid analogue of gramicidin A; test: single-channel electrophysiology; remark: listed apart in the source
[7] = system: AgA(15) channels in DC18:1PC/n-decane bilayer; test: gA single-channel electrophysiology, AgA; assay type: biochemical; settings: mean ± SE, n = 3–4
In short: (§1)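 Bilayer of DC18:1PC in n-decane formed across a 1–1.5 mm Teflon hole. It was co-doped with AgA(15) (total a few pM) and gA−(13) (~10-fold higher). Test compound from DMSO stock was added to both sides at increasing concentrations. Patches were isolated with 20–40 µm punch electrodes in 1 M NaCl, 10 mM HEPES pH 7, 25 ± 1°C, ±200 mV. Signals were filtered at 5 kHz, sampled at 20 kHz, then filtered at 200–500 Hz. Events were detected by a transition-based algorithm. Lifetimes came from single-exponential fits of survivor histograms, normalized to no-drug lifetimes in the same experiment. n = 3–4.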

[8] = system: gA^−(13) channels in DC18:1PC/n-decane bilayer; test: gA single-channel electrophysiology, gA−; assay type: biochemical; settings: mean ± SE, n = 3–4
In short: as §1

[9] = Bilayer elastic coefficient HB / property altered, from lifetimes of gA−; settings: for decrease of HB (bilayer elastic coefficient): 100 µM, HB of unmodified bilayer ∼22 kBT/nm^2; for bilayer property primarily altered: single-channel electrophysiology
[10] = biological target: des-(D-Val-Gly)gA^−, chain-shortened enantiomer of gramicidin A; test: single-channel electrophysiology
[11] = biological target: des-(D-Val-Gly)gA^−, chain-shortened enantiomer of gramicidin A; test: single-channel electrophysiology; remark: listed apart in the source
[12] = biological target: des-(D-Val-Gly)gA^−, chain-shortened enantiomer of gramicidin A; test: single-channel electrophysiology; remark: listed apart in the source
[13] = biological target: des-(D-Val-Gly)gA^−, chain-shortened enantiomer of gramicidin A; test: single-channel electrophysiology; remark: listed apart in the source
[14] = biological target: des-(D-Val-Gly)gA^−, chain-shortened enantiomer of gramicidin A; test: single-channel electrophysiology; remark: listed apart in the source
[15] = biological target: des-(D-Val-Gly)gA^−, chain-shortened enantiomer of gramicidin A; test: single-channel electrophysiology; remark: listed apart in the source
[16] = ref Karson et al., 1993; Bolo et al., 2000; cited from earlier work

[Ala^1]gA, 15-amino-acid analogue of gramicidin A (peptide)
normalised single-channel (dimer) lifetime τ (AD,15)/τ (cntrl,15) [1]: 1.4 | normalised single-channel (dimer) lifetime τ (AD,15)/τ (cntrl,15) [2]: 2.3 | normalised single-channel (dimer) lifetime τ (AD,15)/τ (cntrl,15) [3]: 2.3 | normalised single-channel (dimer) lifetime τ (AD,15)/τ (cntrl,15) [4]: 1.78 | normalised single-channel (dimer) lifetime τ (AD,15)/τ (cntrl,15) [5]: 1.9 | normalised single-channel (dimer) lifetime τ (AD,15)/τ (cntrl,15) [6]: 1.5

CN(C)CCCC1(c2ccc(F)cc2)OCc2cc(C#N)ccc21 (centres unmarked) [Citalopram (S+), Citalopram]
τAD,15/τcntrl,15 (normalized AgA(15) lifetime) ([7]; 250 µM): 1.9 ± 0.2 | τAD,13/τcntrl,13 (normalized gA−(13) lifetime) ([8]; 250 µM): 2.0 ± 0.2

CNCCC(Oc1ccc(C(F)(F)F)cc1)c1ccccc1 (centres unmarked) [Fluoxetine (R−), Fluoxetine]
τAD,15/τcntrl,15 (normalized AgA(15) lifetime) ([7]; 100 µM): 2.3 ± 0.3 | τAD,13/τcntrl,13 (normalized gA−(13) lifetime) ([8]; 100 µM): 3.1 ± 0.6 | decrease of HB (bilayer elastic coefficient) [9]: ~3.0 ± 0.3 kBT/nm^2

CNCCC(Oc1ccc(C(F)(F)F)cc1)c1ccccc1 (centres unmarked) [Fluoxetine (S+), Fluoxetine]
τAD,15/τcntrl,15 (normalized AgA(15) lifetime) ([7]; 100 µM): 2.3 ± 0.3 | τAD,13/τcntrl,13 (normalized gA−(13) lifetime) ([8]; 100 µM): 2.9 ± 0.4 | decrease of HB (bilayer elastic coefficient) [9]: ~2.3 ± 0.5 kBT/nm^2

CN(C)CCC=C1c2ccccc2CCc2ccccc21 [Amitriptyline]
τAD,15/τcntrl,15 (normalized AgA(15) lifetime) ([7]; 100 µM): 1.5 ± 0.1 | τAD,13/τcntrl,13 (normalized gA−(13) lifetime) ([8]; 100 µM): 1.6 ± 0.1 | bilayer property primarily altered [9]: intrinsic curvature

des-(D-Val-Gly)gA^−, chain-shortened enantiomer of gramicidin A (peptide)
normalised single-channel (dimer) lifetime τ (AD,13)/τ (cntrl,13) [10]: 1.5 | normalised single-channel (dimer) lifetime τ (AD,13)/τ (cntrl,13) [11]: 3.1 | normalised single-channel (dimer) lifetime τ (AD,13)/τ (cntrl,13) [12]: 2.9 | normalised single-channel (dimer) lifetime τ (AD,13)/τ (cntrl,13) [13]: 1.8 | normalised single-channel (dimer) lifetime τ (AD,13)/τ (cntrl,13) [14]: 2 | normalised single-channel (dimer) lifetime τ (AD,13)/τ (cntrl,13) [15]: 1.6

CN(C)CCCC1(c2ccc(F)cc2)OCc2cc(C#N)ccc21 (centres unmarked) [Citalopram]
bilayer property primarily altered [9]: intrinsic curvature

CN(C)CCCC1(c2ccc(F)cc2)OCc2cc(C#N)ccc21 (centres unmarked) [Citalopram (R−), Citalopram]
τAD,15/τcntrl,15 (normalized AgA(15) lifetime) ([7]; 250 µM): 1.78 ± 0.04 | τAD,13/τcntrl,13 (normalized gA−(13) lifetime) ([8]; 250 µM): 1.8 ± 0.1

CN(C)CCCN1c2ccccc2CCc2ccccc21 [Imipramine]
τAD,15/τcntrl,15 (normalized AgA(15) lifetime) ([7]; 100 µM): 1.4 ± 0.1 | τAD,13/τcntrl,13 (normalized gA−(13) lifetime) ([8]; 100 µM): 1.5 ± 0.1 | decrease of HB (bilayer elastic coefficient) [9]: ~1.3 ± 0.9 kBT/nm^2 | bilayer property primarily altered [9]: intrinsic curvature

CNCCC(Oc1ccc(C(F)(F)F)cc1)c1ccccc1 (centres unmarked) [Fluoxetine]
bilayer property primarily altered [9]: bilayer elasticity | concentration in brain [16]: up to 10 µM
